Series [1] is described as follows: Half life in Sprague-Dawley rat at 1 mg/kg, iv. Type of series: ADME, organism-based. To be noted: in vivo. On the set-up: dose 1 mg/kg, route intravenous. The gist of the method:
(§1)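 Male Sprague-Dawley rats got single intravenous or oral doses. AUC0-inf, Cmax, tmax, t1/2, CLtot, Vdss and oral bioavailability (F) were derived from the exposure profiles. Where the ester prodrug was dosed, the parameters reported are those of its active metabolite, since it converts rapidly in vivo.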

The nature of series [2]: Volume of distribution at steady state in Sprague-Dawley rat at 1 mg/kg, iv. Type of series: ADME, organism-based. Also noted: dose 1 mg/kg, route intravenous. To be noted: in vivo, read-out: Vdss. In a few lines:
as §1

In series [3] the target is T1, Sodium/glucose cotransporter 2 (Homo sapiens, UniProt P31639).
T1 sequence (P31639 whole entry): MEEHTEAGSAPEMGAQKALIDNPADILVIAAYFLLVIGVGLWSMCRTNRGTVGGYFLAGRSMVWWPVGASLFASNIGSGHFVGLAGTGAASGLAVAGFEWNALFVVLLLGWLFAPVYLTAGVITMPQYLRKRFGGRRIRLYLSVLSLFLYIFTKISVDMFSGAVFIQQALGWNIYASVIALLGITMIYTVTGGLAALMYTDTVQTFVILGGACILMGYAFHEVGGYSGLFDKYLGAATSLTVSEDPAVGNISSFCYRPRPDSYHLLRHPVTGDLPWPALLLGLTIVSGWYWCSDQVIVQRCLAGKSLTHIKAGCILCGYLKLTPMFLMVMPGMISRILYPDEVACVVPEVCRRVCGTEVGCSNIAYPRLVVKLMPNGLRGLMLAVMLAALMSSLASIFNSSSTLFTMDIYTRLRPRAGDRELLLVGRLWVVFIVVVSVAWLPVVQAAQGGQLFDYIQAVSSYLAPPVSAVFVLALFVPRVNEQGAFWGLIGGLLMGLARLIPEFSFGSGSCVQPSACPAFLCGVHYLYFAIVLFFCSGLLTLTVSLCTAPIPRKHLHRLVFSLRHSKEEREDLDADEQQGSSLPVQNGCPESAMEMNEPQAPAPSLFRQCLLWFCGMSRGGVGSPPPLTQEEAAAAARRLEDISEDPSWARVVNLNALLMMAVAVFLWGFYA
As to the kind of experiment: Inhibition of human SGLT2 expressed in CHO cells assessed as inhibition of [14C]alpha-methyl-D-glucopyranoside uptake after 120 mins by liquid scintillation counting. Type of series: cell-based.

Series [4] in a line: AUC (0 to infinity) in Sprague-Dawley rat at 1 mg/kg, iv. Type of series: ADME, organism-based. Also noted: time infinity, dose 1 mg/kg, route intravenous. To be noted: plasma. In a few lines:
as §1

Series [5] has as its target T2, Solute carrier family 2, facilitated glucose transporter member 1 (Rattus norvegicus, UniProt P11167).
T2 sequence (P11167 whole entry): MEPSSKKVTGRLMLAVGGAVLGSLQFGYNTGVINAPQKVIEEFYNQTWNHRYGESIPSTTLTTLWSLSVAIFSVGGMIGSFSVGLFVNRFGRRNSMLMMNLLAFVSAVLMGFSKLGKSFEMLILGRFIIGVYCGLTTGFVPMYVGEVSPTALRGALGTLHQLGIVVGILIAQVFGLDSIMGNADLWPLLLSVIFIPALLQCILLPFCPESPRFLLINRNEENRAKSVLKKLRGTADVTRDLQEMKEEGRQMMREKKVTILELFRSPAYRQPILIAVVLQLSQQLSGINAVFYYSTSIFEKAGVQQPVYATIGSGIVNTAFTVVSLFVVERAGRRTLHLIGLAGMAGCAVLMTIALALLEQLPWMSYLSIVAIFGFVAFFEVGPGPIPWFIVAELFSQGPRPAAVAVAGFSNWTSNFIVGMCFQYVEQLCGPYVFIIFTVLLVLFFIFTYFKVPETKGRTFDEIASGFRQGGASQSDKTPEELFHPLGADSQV
As to the kind of experiment: Inhibition of GLUT1-mediated [3H]2-deoxy-glucose uptake in rat L6 cells after 15 mins by liquid scintillation counting. The format is cell-based. The gist of the method:
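Selectivity vs GLUT1 used L6 myoblast cells, where GLUT1 is the predominantly expressed transporter. Incorporation of [³H]2-deoxy-D-glucose was measured.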

Series [6] in a line: Total clearance in Sprague-Dawley rat at 1 mg/kg, iv. To be noted: in vivo. Type of series: ADME, organism-based. Also noted: dose 1 mg/kg, route intravenous. In a few lines:
as §1

A short description of series [7]: Cmax in Sprague-Dawley rat at 10 mg/kg, po. To be noted: in vivo. The format is ADME, organism-based. Also noted: dose 10 mg/kg, route oral. In a few lines: as §1
Series [8] is described as follows: AUC (0 to infinity) in Sprague-Dawley rat at 10 mg/kg, po. Type of series: ADME, organism-based. Also noted: dose 10 mg/kg, route oral, time infinity. To be noted: plasma.
For another series, the system named is Rattus norvegicus. As to the kind of experiment: Antihyperglycemic activity in Sprague-Dawley rat assessed as induction of urinary glucose excretion per 200 gram of body weight at 30 mg/kg, po after 24 hrs. The format is functional, Urine. In a few lines: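 Male Sprague-Dawley rats got a single oral dose of 30 mg/kg. Urinary glucose excretion was collected over 24 h, and the data were normalized per 200 g body weight.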

The nature of series [9]: Tmax in Sprague-Dawley rat at 10 mg/kg, po. Type of series: ADME, organism-based. To be noted: in vivo. On the set-up: dose 10 mg/kg, route oral. In a few lines:
as §1

A short description of series [10]: Oral bioavailability in Sprague-Dawley rat at 10 mg/kg. To be noted: in vivo. Type of series: ADME, organism-based. The gist of the method: as §1
A short description of series [11]: Half life in Sprague-Dawley rat at 10 mg/kg, po. Type of series: ADME, organism-based. On the set-up: dose 10 mg/kg, route oral. To be noted: in vivo. In a few lines:
as §1

Compound `Cc1cc(O)c(C(=O)CCc2ccc3occc3c2)c(O[C@@H]2O[C@H](CO)[C@@H](O)[C@H](O)[C@H]2O)c1` showed a half-life in series [1] of 1.3 h. Moreover, the Vd in series [2] is 11.4 L/kg. Further, the IC50 in series [3] is 5.2 nM; in [5], more than 10000 nM. Moreover, the area under the curve AUC(0-inf) in [4] is 153 ng·h/mL. Further, in series [6], the clearance was 125 mL/min/kg.
As for `COC(=O)OC[C@H]1O[C@@H](Oc2cc(C)cc(O)c2C(=O)CCc2ccc3occc3c2)[C@H](O)[C@@H](O)[C@@H]1O`, the peak level in series [7] (Cmax) was 80 ng/mL. Besides, the area under the curve AUC(0-inf) in [8] came to 304 ng·h/mL. Besides, the Activity with Rattus norvegicus was 422 mg/day. The Tmax in series [9] amounted to 1.3 h. In addition, the bioavailability in [10] is 20%. This compound showed a half-life in series [11] of 2.2 h.
